For assay [1], the system named is advanced solid tumors. In words: Tumor response by RECIST 1.0. Type of assay: in vivo, human. In short, it runs like this:
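Patients with at least one RECIST-measurable lesion and progressive disease at entry had CT and/or MRI every 8 weeks for up to 6 months of treatment, then every 12 weeks. Response was scored by RECIST 1.0. Dosing was oral once daily on days 1–5 every 14 days, 100–800 mg.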

Assay [2] deals with HDAC enzyme. In words: Cellular HDAC enzyme activity assay in patient blood cells. Type of assay: in vivo, human. The following applies: plasma concentration, 2 hour post-dose on day 1, all dose levels, Hill model. In short, it runs like this:
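Whole citrate blood (1 ml) was incubated 2 h at 37°C with fluorogenic substrate Boc-K(Ac)-AMC, then erythrocytes were lysed and cells stored at −80°C. Developer reagent lysed cells and released fluorescence from the deacetylated substrate, read by fluorimetry. Untreated control was set as 100% activity and 10 μM trichostatin A as 100% inhibition. Sampling: C1D1 pre-dose, 2, 5, 8, 24 h; C1D5; C4D5.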

In assay [3] the test system is rodent and human cancer cell lines. Conditions: large variety of cell lines; ref Investigator’s Brochure, version 5, 2010; cited from earlier work.
For assay [4], the system named is histone H4 acetylation. In words: Histone H4 acetylation in PBMC by Western blotting. Type of assay: in vivo, human. The following applies: 800 mg dose level. (In general: A western blot detects proteins with antibodies after separation by electrophoresis.)

For `CN(C)Cc1ccc(S(=O)(=O)n2ccc(/C=C/C(=O)NO)c2)cc1` [resminostat], the “Patients who achieved SD” value in assay [1] (600 mg dose group) was “Three of 3”. In assay [1] (all dose levels, 95% CI: 34–80), the “Patients with stable disease (SD) lasting >8 weeks” value is given as 58%. Besides, in assay [1] (one patient with metastatic thymoma), the “Reduction in the sum of the longest diameters of tumor target lesions” value was 27%. Besides, the “Time on study with SD” value in assay [1] (patient with liposarcoma, 31 cycles) was determined as 14.2 months. In assay [2], the “Resminostat concentration at 50% of HDAC enzyme inhibition” value turned out to be 306 ng/mL. In assay [3], the “Concentrations that inhibit proliferation” value is recorded as “sub-to-low micromolar”. Also, the “Median increase of histone H4 acetylation level” value in assay [4] stood at 10 fold.

The values above are taken from publication PMC3790647 (Clinical cancer research : an official journal of the …, 2013).
